Here are results for 20 molecules from ChEMBL document CHEMBL4265950, “Discovery of furyl/thienyl β-carboline derivatives as potent and selective PDE5 inhibitors with excellent vasorelaxant effect” (Eur J Med Chem, 2018).

Data set [1] deals with T1, cGMP-specific 3',5'-cyclic phosphodiesterase (Homo sapiens, UniProt O76074). Briefly: Inhibition of PDE5 (unknown origin).
The species entered for data set [2] is Homo sapiens. As to the kind of experiment: Selectivity index, ratio of IC50 for inhibition of full length recombinant human N-terminal GST-tagged PDE6C expressed in baculovirus infected sf9 cells to IC50 for inhibition of full length recombinant human N-terminal GST-tagged PDE5A1 expressed in baculovirus infected sf9 cells.
Data set [3] addresses T1, cGMP-specific 3',5'-cyclic phosphodiesterase. Briefly: Inhibition of full length recombinant human N-terminal GST-tagged PDE5A1 expressed in baculovirus infected sf9 cells at 100 nM using FAM-cyclic-3',5-GMP as substrate after 1 hr by fluorescence polarization assay relative to control. An outline of the steps: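 Single-point test at 100 nM, reported as percent inhibition. Human PDE5 at 15 ng/mL with 100 nM FAM-cGMP in MOPS pH 7.5 buffer (MgCl2, EDTA, BSA, DTT), 1% DMSO final, 60 min at 25 °C. Binding agent added for 1 h, then fluorescence polarization read at […] nm.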
For orientation: Fluorescence polarisation rises when a labelled molecule tumbles more slowly, as on binding a larger partner.

The target of data set [4] is Dual specificity calcium/calmodulin-dependent 3',5'-cyclic nucleotide phosphodiesterase 1A (Homo sapiens, UniProt P54750). Briefly: Inhibition of full length recombinant human N-terminal GST-tagged PDE1A expressed in baculovirus infected sf9 cells using FAM-cyclic-3',5-AMP as substrate after 1 hr by fluorescence polarization assay. The method, boiled down:
(§1)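 Fluorescence polarization assay run at 25 °C for 60 min in 40 mM MOPS pH 7.5, 0.5 mM EDTA, 15 mM MgCl2, 0.15 mg/mL BSA, 1 mM DTT, 0.05% ProClin 200. Contained 15 ng/mL PDE isoform and 100 nM FAM-cGMP or FAM-cAMP according to isoform, with 1% DMSO final. Binding agent added for 1 h at 25 °C; read at […] nm. IC50 from normalized nonlinear dose-response fit.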

Data set [5] has as its target cGMP-specific 3',5'-cyclic phosphodiesterase (Rattus norvegicus, UniProt O54735). As to the kind of experiment: (§2) Inhibition of PDE5 in Wistar rat mesentric arteries assessed as inhibition of phenylephrine-induced contraction by measuring increase in acetylcholine-induced vasorelaxation by pressure myographic method. The method, boiled down: (§3)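 Third-order rat mesenteric arteries (110–150 µm), 3–4 mm unbranched segments, cannulated in PSS (pH 7.4, 95% O2/5% CO2). Equilibrated 35 min while pressure was stepped 10→60 mmHg. Checked with 120 mM KCl and acetylcholine, then constricted with 20 µM phenylephrine (norepinephrine in text) and given compounds cumulatively. Ca²⁺-free PSS set maximal dilation. Outer diameter recorded as % relaxation; EC50 from normalized nonlinear fit.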

Data set [6] has as its target cGMP-specific 3',5'-cyclic phosphodiesterase (Rattus norvegicus) (UniProt O54735). The data set is described as §2. An outline of the steps: as §3
For data set [7], the species on record is Homo sapiens. As to the kind of experiment: Selectivity index, ratio of IC50 for inhibition of full length recombinant human N-terminal GST-tagged PDE11A4 expressed in baculovirus infected sf9 cells to IC50 for inhibition of full length recombinant human N-terminal GST-tagged PDE5A1 expressed in baculovirus infected sf9 cells.
The target of data set [8] is T1, cGMP-specific 3',5'-cyclic phosphodiesterase. As to the kind of experiment: Inhibition of full length recombinant human N-terminal GST-tagged PDE5A1 expressed in baculovirus infected sf9 cells using FAM-cyclic-3',5-GMP as substrate after 1 hr by fluorescence polarization assay.
Data set [9] addresses cGMP-dependent 3',5'-cyclic phosphodiesterase (Homo sapiens, UniProt O00408). As to the kind of experiment: Inhibition of recombinant human N-terminal FLAG-tagged PDE2A (2 to 941 residues) expressed in baculovirus infected sf9 cells using FAM-cyclic-3',5-AMP as substrate after 1 hr by fluorescence polarization assay. The method, boiled down: as §1
Data set [10] has as its target Dual 3',5'-cyclic-AMP and -GMP phosphodiesterase 11A (Homo sapiens, UniProt Q9HCR9). Briefly: Inhibition of full length recombinant human N-terminal GST-tagged PDE11A4 expressed in baculovirus infected sf9 cells using FAM-cyclic-3',5-AMP as substrate after 1 hr by fluorescence polarization assay.
In data set [11] the target is 3',5'-cyclic-AMP phosphodiesterase 4A (Homo sapiens, UniProt P27815). Briefly: Inhibition of full length recombinant human N-terminal GST-tagged PDE4A1A expressed in baculovirus infected sf9 cells using FAM-cyclic-3',5-AMP as substrate after 1 hr by fluorescence polarization assay.
For data set [12], the target named is Cone cGMP-specific 3',5'-cyclic phosphodiesterase subunit alpha' (Homo sapiens, UniProt P51160). As to the kind of experiment: Inhibition of full length recombinant human N-terminal GST-tagged PDE6C expressed in baculovirus infected sf9 cells using […] as substrate after 1 hr by fluorescence polarization assay.
The target of data set [13] is cGMP-inhibited 3',5'-cyclic phosphodiesterase 3B (Homo sapiens, UniProt Q13370). Briefly: Inhibition of recombinant human N-terminal GST-tagged PDE3B (592 to end residues) expressed in baculovirus infected sf9 cells using FAM-cyclic-3',5-AMP as substrate after 1 hr by fluorescence polarization assay. An outline of the steps: as §1
Data set [14] is described as follows: Stability of the compound in PDE5 enzyme assay condition at 100 uM by HPLC analysis. It is filed as ADME.

SMILES strings stand for the structures.

In general, IC50 refers to the concentration at which inhibition is half-maximal. As a reminder, the inhibition is the share of the control response that was lost under treatment. A word on the EC50: it is the concentration at which the effect is half-maximal. The Ki is a dissociation constant, usually derived from enzyme kinetics or from competition with a known ligand. Low readings indicate higher affinity, high ones lower affinity.

Chain of Cone cGMP-specific 3',5'-cyclic phosphodiesterase subunit alpha' (P51160 whole entry): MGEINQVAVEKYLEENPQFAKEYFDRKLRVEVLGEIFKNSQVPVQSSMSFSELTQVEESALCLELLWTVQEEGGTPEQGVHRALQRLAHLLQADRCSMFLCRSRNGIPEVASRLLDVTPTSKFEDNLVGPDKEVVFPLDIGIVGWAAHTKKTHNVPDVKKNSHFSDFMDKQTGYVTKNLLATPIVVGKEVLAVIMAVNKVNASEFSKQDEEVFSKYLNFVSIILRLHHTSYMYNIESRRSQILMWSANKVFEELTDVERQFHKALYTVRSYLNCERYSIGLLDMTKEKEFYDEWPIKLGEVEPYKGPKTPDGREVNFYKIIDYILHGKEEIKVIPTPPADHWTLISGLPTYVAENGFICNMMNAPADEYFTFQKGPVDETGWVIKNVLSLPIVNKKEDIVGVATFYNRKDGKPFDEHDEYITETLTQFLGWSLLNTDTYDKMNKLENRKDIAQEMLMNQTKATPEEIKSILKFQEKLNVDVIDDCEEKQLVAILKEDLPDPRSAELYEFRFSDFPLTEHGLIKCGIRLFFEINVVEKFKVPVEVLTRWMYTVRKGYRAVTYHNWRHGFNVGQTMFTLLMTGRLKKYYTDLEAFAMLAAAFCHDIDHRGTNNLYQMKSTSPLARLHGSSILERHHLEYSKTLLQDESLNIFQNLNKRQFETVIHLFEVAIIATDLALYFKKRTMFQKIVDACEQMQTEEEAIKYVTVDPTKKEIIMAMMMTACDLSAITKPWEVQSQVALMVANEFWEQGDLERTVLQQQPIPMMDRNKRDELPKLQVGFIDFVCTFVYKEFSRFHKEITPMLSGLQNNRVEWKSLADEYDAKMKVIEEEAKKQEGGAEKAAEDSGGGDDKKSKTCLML
Chain of 3',5'-cyclic-AMP phosphodiesterase 4A (P27815 whole entry): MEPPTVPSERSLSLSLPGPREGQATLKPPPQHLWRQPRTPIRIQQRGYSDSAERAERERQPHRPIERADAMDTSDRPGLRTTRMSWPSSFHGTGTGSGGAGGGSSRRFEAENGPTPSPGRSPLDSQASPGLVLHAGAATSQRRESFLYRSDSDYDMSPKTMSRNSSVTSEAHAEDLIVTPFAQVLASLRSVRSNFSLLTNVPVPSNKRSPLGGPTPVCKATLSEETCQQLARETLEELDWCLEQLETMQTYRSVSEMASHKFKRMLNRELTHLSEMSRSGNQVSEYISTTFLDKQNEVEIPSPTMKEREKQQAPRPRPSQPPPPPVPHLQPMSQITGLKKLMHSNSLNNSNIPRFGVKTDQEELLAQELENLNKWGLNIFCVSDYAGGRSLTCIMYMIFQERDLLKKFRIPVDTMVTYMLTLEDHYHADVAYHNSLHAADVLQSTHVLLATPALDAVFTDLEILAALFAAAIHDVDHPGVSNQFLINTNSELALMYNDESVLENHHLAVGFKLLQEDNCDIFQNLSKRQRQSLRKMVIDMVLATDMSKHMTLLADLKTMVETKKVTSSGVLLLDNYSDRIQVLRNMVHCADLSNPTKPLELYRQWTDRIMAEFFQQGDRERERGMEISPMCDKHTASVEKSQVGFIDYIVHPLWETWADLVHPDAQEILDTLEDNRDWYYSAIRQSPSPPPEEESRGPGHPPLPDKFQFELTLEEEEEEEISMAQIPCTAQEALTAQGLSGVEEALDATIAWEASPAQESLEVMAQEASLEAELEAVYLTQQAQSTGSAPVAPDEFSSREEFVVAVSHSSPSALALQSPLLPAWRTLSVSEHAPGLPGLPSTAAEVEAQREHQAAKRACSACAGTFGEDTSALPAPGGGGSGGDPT
Chain of Dual specificity calcium/calmodulin-dependent 3',5'-cyclic nucleotide phosphodiesterase 1A (P54750 whole entry, canonical isoform): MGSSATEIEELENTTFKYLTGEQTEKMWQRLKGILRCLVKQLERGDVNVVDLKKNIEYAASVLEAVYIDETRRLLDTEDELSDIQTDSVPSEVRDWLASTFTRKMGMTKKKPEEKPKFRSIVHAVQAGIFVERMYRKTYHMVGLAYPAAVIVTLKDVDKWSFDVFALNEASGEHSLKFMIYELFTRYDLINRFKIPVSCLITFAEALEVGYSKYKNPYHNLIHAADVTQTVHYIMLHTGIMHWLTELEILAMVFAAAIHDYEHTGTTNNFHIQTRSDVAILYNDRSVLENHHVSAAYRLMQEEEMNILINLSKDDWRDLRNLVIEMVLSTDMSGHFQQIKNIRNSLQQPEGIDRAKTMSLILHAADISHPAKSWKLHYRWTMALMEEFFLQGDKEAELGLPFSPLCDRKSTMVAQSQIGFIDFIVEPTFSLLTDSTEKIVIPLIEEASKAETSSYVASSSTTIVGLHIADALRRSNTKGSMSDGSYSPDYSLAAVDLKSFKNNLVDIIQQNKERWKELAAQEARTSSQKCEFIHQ
Chain of cGMP-inhibited 3',5'-cyclic phosphodiesterase 3B (Q13370 whole entry): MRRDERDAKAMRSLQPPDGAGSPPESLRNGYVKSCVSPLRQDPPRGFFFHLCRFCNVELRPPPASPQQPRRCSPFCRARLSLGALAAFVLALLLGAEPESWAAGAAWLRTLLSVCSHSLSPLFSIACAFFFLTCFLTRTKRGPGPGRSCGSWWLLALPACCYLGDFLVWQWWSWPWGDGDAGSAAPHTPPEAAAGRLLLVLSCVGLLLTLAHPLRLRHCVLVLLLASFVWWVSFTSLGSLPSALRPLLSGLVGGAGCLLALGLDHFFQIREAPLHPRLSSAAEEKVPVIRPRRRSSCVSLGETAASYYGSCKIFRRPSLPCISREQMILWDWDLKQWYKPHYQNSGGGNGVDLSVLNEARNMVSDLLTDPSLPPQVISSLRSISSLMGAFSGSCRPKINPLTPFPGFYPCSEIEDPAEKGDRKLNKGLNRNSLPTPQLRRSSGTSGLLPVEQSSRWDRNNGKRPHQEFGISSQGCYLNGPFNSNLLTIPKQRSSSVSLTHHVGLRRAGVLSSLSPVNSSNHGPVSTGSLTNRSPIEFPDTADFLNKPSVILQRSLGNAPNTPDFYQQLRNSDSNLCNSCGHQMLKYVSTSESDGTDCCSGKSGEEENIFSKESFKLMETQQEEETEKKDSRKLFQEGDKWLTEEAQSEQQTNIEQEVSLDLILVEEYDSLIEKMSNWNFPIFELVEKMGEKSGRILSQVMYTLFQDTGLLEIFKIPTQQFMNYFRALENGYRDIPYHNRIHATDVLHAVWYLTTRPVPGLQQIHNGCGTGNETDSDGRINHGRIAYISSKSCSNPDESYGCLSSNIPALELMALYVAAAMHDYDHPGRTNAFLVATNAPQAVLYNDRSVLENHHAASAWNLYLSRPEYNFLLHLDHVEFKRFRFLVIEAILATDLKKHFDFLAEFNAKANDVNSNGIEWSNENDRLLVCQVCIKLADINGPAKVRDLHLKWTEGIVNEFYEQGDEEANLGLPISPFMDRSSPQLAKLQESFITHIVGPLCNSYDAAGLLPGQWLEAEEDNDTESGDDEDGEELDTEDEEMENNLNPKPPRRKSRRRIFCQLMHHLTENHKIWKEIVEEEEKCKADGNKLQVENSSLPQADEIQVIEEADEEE
Chain of cGMP-dependent 3',5'-cyclic phosphodiesterase (O00408 whole entry, the tested form may be a part): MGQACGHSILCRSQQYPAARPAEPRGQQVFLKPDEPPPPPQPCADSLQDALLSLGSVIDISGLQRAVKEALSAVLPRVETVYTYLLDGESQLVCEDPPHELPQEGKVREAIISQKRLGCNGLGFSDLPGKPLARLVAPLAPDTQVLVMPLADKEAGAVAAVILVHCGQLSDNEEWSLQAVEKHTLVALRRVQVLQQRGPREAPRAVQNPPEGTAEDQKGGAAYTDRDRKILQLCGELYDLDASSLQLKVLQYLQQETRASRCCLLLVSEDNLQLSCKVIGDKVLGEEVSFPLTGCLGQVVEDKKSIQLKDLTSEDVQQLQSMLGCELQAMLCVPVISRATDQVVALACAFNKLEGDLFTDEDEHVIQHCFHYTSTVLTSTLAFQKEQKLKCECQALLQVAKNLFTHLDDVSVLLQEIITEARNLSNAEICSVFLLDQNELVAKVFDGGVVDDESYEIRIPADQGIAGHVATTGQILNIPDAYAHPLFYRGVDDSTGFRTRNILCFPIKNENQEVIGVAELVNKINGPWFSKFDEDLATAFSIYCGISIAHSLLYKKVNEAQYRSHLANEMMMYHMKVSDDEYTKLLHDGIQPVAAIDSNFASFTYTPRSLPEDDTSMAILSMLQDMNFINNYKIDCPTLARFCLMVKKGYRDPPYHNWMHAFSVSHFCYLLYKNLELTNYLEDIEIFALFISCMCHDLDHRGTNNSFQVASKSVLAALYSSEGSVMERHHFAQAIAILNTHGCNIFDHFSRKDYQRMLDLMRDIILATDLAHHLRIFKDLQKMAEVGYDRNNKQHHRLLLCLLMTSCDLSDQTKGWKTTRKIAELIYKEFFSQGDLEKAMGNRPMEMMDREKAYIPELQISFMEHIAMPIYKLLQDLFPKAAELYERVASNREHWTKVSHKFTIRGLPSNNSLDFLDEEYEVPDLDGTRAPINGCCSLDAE

In [1], `c1ccc(CNc2ncnc3sc4c(c23)CCCCC4)cc1` had an IC50 of 190 nM.

`CC(C)(C)Oc1ccc(Cc2[nH]c(-c3ccco3)c3c(=O)c4ccccc4oc23)cc1` had an IC50 in data set [1] of 240 nM.

Regarding `CN1CC(=O)N2[C@H](c3ccc(Br)s3)c3[nH]c4ccccc4c3C[C@@H]2C1=O`, the Ratio IC50 worked out at 19 in data set [2] and 30 in data set [7]. In addition, in [3], the inhibition was found to be 99.2%. Moreover, the IC50 was over 20000 nM in [4]; 7.2 nM in [8]; over 20000 nM in data set [9]; 219 nM in [10]; over 10000 nM in data set [11]; 136 nM in data set [12]. In addition, the IC50 in data set [13] is over 20000 nM. Also, the EC50 in data set [5] is 55 nM. The percent relaxation entry in data set [6] is “Dose-dependent effect”.

Take `CCc1ccc([C@@H]2c3[nH]c4ccccc4c3C[C@@H]3C(=O)N(CC)C(=O)N23)o1`: the Ratio IC50 in data set [2] was over 118; in [7], 12. Further, the inhibition in [3] amounted to 85.8%. Moreover, the IC50 is over 20000 nM in data set [4]; 8.44 nM in [8]; over 20000 nM in data set [9]; 99 nM in data set [10]; over 10000 nM in data set [11]; over 1000 nM in data set [12]. The IC50 in [13] is over 20000 nM. Further, in data set [5], the EC50 was 225 nM. In addition, the percent relaxation result in data set [6] is “Dose-dependent effect”.

With `COc1ccc(-c2cnc(N3CC(=O)c4c([nH]c5ccccc45)C3c3ccc4c(c3)OCO4)nc2)cc1OC` (racemic), in data set [1], the affinity, expressed as Ki, was 8 nM.

For the molecule `CCc1ccc(C2c3[nH]c4ccccc4c3C(=O)CN2c2ncc(-c3ccc(OC)c(OC)c3)cn2)o1` (centres undefined), the Ratio IC50 in data set [2] stood at 5; in data set [7], 12. Besides, the inhibition in data set [3] came to 73.3%. The IC50 in data set [8] was 52.5 nM; in data set [10], 634 nM; in data set [12] it was 288 nM. In addition, the Stability entry in data set [14] is on record as “Stable”.

As for `CCc1ccc(C(=O)c2[nH]c3ccccc3c2CCNc2ccc(-c3ccccn3)cn2)s1`, the inhibition in data set [3] amounted to 25.2%. For the same molecule, the Stability result in data set [14] was “Stable”.

Consider `CCc1ccc([C@@H]2c3[nH]c4ccccc4c3C[C@H]3C(=O)N(CC)C(=O)N23)s1`, for which the Ratio IC50 in data set [2] was 11; in data set [7], over 190. Further, in data set [3], the inhibition is 94.1%. The IC50 is over 20000 nM in data set [4]; 5.24 nM in data set [8]; over 20000 nM in data set [9]; over 1000 nM in data set [10]; over 10000 nM in data set [11]; 56 nM in data set [12]. Also, the IC50 in data set [13] is over 20000 nM. The EC50 in [5] came out at 58 nM. In addition, the percent relaxation result in data set [6] was “Dose-dependent effect”. The Stability result in data set [14] was “Stable”.

On to `CCN1C(=O)[C@@H]2Cc3c([nH]c4ccccc34)[C@@H](c3ccc(C)o3)N2C1=O`, for which the values for the Ratio IC50 in data set [2] and in data set [7] were 6 and 0.4, respectively. Moreover, in data set [3], the inhibition worked out at 85.4%. For the same molecule, the IC50 was over 20000 nM in [4]; 10.5 nM in [8]; over 20000 nM in data set [9]; 4 nM in [10]; over 10000 nM in data set [11]; 62 nM in [12]. Further, in data set [13], the IC50 is over 20000 nM. In addition, the EC50 in data set [5] worked out at 191 nM. In addition, the percent relaxation result in [6] was “Dose-dependent effect”.

Take `CCc1ccc([C@@H]2c3[nH]c4ccccc4c3C[C@@H]3C(=O)N(CC)C(=O)N23)s1`: the Ratio IC50 in data set [2] was over 142; in data set [7] it was 24. In data set [3], the inhibition was found to be 91.4%. Also, the IC50 is over 20000 nM in [4]; 7.02 nM in data set [8]; over 20000 nM in data set [9]; 169 nM in data set [10]; over 10000 nM in data set [11]; over 1000 nM in data set [12]. Also, the IC50 in data set [13] is over 20000 nM. Also, the EC50 in data set [5] stood at 103 nM. In data set [6], the percent relaxation entry was “Dose-dependent effect”.

As to `Cc1ccc([C@@H]2c3[nH]c4ccccc4c3C[C@@H]3C(=O)N(C)CC(=O)N23)s1`, the Ratio IC50 in data set [2] was over 115; in [7], 20. The inhibition in data set [3] came to 96%. Further, the IC50 in [4] was over 20000 nM; in data set [8] it was 8.68 nM; in data set [9], over 20000 nM; in data set [10], 173 nM; in [11], over 10000 nM; in data set [12], over 1000 nM. Also, the IC50 in data set [13] is over 20000 nM. Moreover, in data set [5], the EC50 amounted to 71 nM. Moreover, the percent relaxation result in [6] was “Dose-dependent effect”.

Turning to `CCN1C(=O)[C@@H]2Cc3c([nH]c4ccccc34)[C@@H](c3sccc3C)N2C1=O`, the Ratio IC50 came out at 0.6 in data set [2] and 7 in data set [7]. Besides, in data set [3], the inhibition turned out to be 76.1%. The IC50 in data set [4] is over 20000 nM; in data set [8] it was 21.4 nM; in [9] it was over 20000 nM; in [10] it was 155 nM; in data set [11] it was over 10000 nM; in [12], 13 nM. Besides, the IC50 in data set [13] was over 20000 nM.

For the molecule `CCCCCN1C(=O)[C@@H]2Cc3c([nH]c4ccccc34)[C@@H](c3ccc(Br)s3)N2C1=O`, the IC50 in [1] is 170 nM.

Regarding `CCNC(=O)N1[C@H](c2ccc(CC)o2)c2[nH]c3ccccc3c2C[C@@H]1C(=O)OC`, the inhibition in data set [3] is 46.1%. Besides, the Stability result in [14] is “Stable”.

With `CCN1C(=O)[C@@H]2Cc3c([nH]c4ccccc34)[C@@H](c3ccc(Br)s3)N2C1=O`, in data set [1], the IC50 amounted to 160 nM.

`CCc1ccc([C@H]2c3[nH]c4ccccc4c3C[C@H]3C(=O)N(C)CC(=O)N23)s1`: the Ratio IC50 in [2] and in data set [7] was over 50 each time. Moreover, the inhibition in data set [3] turned out to be 86.7%. Also, the IC50 was over 20000 nM in data set [4]; 19.9 nM in data set [8]; over 20000 nM in data set [9]; over 1000 nM in data set [10]; over 10000 nM in [11]; over 1000 nM in data set [12]. In data set [13], the IC50 is over 20000 nM.

`COc1ccc(CN=c2[nH]c(N3CCC[C@H]3CO)ncc2C(=O)NCc2ncccn2)cc1Cl` yielded a Ki in data set [1] of 5 nM.

On to `CCNC(=O)c1cc2c([nH]c3ccccc32)c(-c2ccc(CC)s2)n1`, for which, in [3], the inhibition amounted to 47.8%. The IC50 in data set [8] was found to be 227 nM. Further, the Stability entry in [14] is listed as “Stable”.

In the case of `CCc1ccc(C2c3[nH]c4ccccc4c3CCN2c2ccc(-c3ccccn3)cn2)s1` (centres undefined), it took 86 nM to reach half-maximal inhibition in [1] (IC50).

As to `CCCCN1C(=O)[C@@H]2Cc3c([nH]c4ccccc34)[C@@H](c3ccc(CC)s3)N2C1=O`, the Ratio IC50 in [2] is 4; in data set [7] it was over 33. The inhibition in data set [3] turned out to be 79.4%. The IC50 was over 20000 nM in [4]; 30.3 nM in [8]; over 20000 nM in data set [9]; over 1000 nM in data set [10]; over 10000 nM in [11]; 107 nM in [12]. Also, in data set [13], the IC50 was over 20000 nM.
